In ChEMBL document CHEMBL3352666, “Human Toll-like receptor 8-selective agonistic activities in 1-alkyl-1H-benzimidazol-2-amines” (J Med Chem, 2014):
Calls of active or inactive are those of the source.

Tests used:
Assay type in all cases: cell-based
[1] = target: Toll-like receptor 2 (Homo sapiens) (UniProt O60603); experiment: Agonist activity at human TLR2 stably expressed in HEK293 cells co-expressing secreted alkaline phosphatase assessed as NF-kappaB induction by liquid handler-assisted reporter gene assay
Outline: (§1)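 HEK293 reporter cells stably co-transfected with the respective human TLR or NOD receptor plus NF-κB/AP-1-driven secreted alkaline phosphatase, kept in selection medium. About 10^5 cells/ml were incubated with graded concentrations of test compound in 384-well format. Supernatant sAP was read colorimetrically at 620 nm with an alkaline phosphatase-specific chromogen in detection medium.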

[2] = target: Toll-like receptor 3 (Homo sapiens) (UniProt O15455); experiment: Agonist activity at human TLR3 stably expressed in HEK293 cells co-expressing secreted alkaline phosphatase assessed as NF-kappaB induction by liquid handler-assisted reporter gene assay; outline: as §1
[3] = target: Toll-like receptor 4 (Homo sapiens) (UniProt O00206); experiment: Agonist activity at human TLR4 stably expressed in HEK293 cells co-expressing secreted alkaline phosphatase assessed as NF-kappaB induction by liquid handler-assisted reporter gene assay; outline: as §1
[4] = target: Toll-like receptor 5 (Homo sapiens) (UniProt O60602); experiment: Agonist activity at human TLR5 stably expressed in HEK293 cells co-expressing secreted alkaline phosphatase assessed as NF-kappaB induction by liquid handler-assisted reporter gene assay; outline: as §1
[5] = target: T1, Toll-like receptor 7 (Homo sapiens) (UniProt Q9NYK1); experiment: Agonist activity at human TLR7 stably expressed in HEK293 cells co-expressing secreted alkaline phosphatase assessed as NF-kappaB induction by liquid handler-assisted reporter gene assay; outline: as §1
T1 sequence (whole entry): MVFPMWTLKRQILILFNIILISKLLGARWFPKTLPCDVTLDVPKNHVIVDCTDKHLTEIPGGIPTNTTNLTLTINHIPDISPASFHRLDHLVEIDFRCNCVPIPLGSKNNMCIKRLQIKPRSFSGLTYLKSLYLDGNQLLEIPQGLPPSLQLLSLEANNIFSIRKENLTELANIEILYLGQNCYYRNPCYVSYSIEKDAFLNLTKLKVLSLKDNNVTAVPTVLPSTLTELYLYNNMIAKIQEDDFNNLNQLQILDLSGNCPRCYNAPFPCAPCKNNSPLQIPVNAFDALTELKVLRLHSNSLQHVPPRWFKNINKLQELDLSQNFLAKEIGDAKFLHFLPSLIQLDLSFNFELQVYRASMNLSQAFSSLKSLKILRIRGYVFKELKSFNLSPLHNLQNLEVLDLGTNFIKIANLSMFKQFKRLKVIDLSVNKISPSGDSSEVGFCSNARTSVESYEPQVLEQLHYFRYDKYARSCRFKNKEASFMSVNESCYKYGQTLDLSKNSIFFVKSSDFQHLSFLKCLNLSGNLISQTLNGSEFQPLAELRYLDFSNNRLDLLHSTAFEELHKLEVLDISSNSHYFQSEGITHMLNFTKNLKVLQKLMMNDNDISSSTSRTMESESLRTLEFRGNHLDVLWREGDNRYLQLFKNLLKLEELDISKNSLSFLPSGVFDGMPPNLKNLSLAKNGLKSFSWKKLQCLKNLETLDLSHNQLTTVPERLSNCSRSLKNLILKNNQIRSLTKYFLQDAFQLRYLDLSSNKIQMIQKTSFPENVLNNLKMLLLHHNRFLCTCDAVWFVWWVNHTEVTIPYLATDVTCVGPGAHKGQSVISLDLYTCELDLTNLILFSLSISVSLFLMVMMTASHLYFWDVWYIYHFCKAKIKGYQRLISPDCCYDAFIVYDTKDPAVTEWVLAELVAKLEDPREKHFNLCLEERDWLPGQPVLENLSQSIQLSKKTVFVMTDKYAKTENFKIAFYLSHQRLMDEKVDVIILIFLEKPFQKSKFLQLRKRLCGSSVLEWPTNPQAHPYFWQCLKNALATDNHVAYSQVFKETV

[6] = target: T2, Toll-like receptor 9 (Homo sapiens) (UniProt Q9NR96); experiment: Agonist activity at human TLR9 stably expressed in HEK293 cells co-expressing secreted alkaline phosphatase assessed as NF-kappaB induction by liquid handler-assisted reporter gene assay; outline: as §1
T2 sequence (whole entry): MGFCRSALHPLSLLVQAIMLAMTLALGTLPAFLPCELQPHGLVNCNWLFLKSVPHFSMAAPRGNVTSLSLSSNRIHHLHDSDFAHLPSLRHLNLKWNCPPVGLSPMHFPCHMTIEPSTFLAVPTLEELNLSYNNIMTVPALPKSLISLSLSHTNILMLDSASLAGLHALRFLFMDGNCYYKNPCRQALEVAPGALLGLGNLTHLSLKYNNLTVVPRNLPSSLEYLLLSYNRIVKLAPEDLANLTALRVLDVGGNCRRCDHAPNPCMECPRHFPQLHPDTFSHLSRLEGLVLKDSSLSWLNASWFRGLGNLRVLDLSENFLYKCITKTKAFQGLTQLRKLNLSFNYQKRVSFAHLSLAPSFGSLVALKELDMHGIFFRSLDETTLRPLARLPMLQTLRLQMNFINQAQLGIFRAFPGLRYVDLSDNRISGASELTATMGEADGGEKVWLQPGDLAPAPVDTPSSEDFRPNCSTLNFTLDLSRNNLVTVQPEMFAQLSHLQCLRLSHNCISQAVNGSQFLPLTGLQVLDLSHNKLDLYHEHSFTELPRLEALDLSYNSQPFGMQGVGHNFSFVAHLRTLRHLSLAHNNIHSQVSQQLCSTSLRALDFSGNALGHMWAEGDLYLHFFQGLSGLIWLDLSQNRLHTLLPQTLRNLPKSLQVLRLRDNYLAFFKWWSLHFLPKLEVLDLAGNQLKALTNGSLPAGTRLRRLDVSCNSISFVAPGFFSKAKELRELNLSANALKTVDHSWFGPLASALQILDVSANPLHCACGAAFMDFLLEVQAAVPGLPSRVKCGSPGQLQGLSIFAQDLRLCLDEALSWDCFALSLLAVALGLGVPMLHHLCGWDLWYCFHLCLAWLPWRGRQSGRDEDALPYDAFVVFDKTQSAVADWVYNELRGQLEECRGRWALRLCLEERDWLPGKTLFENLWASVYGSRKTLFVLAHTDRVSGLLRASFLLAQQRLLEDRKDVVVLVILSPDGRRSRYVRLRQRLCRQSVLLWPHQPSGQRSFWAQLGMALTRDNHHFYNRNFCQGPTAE

[7] = target: T3, Nucleotide-binding oligomerization domain-containing protein 1 (Homo sapiens) (UniProt Q9Y239); experiment: Agonist activity at human NOD1 stably expressed in HEK293 cells co-expressing secreted alkaline phosphatase assessed as NF-kappaB induction by liquid handler-assisted reporter gene assay; outline: as §1
T3 sequence (whole entry): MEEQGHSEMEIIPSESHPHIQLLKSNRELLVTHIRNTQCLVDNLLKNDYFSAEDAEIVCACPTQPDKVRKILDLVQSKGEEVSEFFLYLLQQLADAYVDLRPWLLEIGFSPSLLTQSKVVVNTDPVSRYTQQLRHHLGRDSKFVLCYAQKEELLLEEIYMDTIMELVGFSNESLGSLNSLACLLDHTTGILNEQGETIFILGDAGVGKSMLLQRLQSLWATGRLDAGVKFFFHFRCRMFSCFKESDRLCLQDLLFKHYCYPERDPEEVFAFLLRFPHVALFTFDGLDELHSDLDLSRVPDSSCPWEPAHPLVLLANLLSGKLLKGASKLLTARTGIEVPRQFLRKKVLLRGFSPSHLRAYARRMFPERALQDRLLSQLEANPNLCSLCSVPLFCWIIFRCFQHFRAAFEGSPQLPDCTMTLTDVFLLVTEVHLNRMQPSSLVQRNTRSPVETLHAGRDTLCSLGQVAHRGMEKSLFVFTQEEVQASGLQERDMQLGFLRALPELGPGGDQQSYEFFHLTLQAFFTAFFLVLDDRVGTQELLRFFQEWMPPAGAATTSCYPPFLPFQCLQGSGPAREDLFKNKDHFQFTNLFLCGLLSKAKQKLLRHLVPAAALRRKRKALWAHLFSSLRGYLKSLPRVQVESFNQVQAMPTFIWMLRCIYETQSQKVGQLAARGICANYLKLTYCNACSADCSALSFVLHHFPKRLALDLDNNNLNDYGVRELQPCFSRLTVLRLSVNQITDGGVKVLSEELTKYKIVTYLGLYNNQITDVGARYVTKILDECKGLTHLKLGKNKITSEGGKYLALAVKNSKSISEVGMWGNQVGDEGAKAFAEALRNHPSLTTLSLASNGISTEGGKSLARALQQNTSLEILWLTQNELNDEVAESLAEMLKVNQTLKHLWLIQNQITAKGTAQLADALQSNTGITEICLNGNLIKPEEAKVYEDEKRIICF

[8] = target: Nucleotide-binding oligomerization domain-containing protein 2 (Homo sapiens, UniProt Q9HC29); experiment: Agonist activity at human NOD2 stably expressed in HEK293 cells co-expressing secreted alkaline phosphatase assessed as NF-kappaB induction by liquid handler-assisted reporter gene assay; outline: as §1

Measured: Activity

Toll-like receptor 2 (Homo sapiens), sequence (O60603 whole entry): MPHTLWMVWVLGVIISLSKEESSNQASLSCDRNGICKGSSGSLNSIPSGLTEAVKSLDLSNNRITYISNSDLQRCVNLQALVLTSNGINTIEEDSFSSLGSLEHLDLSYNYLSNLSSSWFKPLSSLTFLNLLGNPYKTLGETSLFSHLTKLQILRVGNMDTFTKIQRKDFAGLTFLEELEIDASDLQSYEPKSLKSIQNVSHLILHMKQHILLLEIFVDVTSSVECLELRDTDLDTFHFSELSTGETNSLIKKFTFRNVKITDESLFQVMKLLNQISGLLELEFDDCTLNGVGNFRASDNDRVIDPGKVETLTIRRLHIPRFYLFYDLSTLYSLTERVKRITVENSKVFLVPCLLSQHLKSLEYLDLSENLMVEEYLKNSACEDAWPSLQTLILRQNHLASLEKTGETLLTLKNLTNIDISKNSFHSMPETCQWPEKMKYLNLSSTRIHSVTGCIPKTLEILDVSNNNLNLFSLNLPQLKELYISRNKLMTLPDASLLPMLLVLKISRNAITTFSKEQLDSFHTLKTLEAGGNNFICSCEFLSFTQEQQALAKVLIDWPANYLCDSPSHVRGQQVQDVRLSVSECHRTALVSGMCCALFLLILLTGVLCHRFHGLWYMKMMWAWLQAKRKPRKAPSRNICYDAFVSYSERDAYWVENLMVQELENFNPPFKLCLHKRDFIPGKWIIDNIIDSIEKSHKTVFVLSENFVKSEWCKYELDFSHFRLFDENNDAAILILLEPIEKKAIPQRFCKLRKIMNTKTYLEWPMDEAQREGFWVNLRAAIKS
Toll-like receptor 4 (Homo sapiens), sequence (O00206 whole entry): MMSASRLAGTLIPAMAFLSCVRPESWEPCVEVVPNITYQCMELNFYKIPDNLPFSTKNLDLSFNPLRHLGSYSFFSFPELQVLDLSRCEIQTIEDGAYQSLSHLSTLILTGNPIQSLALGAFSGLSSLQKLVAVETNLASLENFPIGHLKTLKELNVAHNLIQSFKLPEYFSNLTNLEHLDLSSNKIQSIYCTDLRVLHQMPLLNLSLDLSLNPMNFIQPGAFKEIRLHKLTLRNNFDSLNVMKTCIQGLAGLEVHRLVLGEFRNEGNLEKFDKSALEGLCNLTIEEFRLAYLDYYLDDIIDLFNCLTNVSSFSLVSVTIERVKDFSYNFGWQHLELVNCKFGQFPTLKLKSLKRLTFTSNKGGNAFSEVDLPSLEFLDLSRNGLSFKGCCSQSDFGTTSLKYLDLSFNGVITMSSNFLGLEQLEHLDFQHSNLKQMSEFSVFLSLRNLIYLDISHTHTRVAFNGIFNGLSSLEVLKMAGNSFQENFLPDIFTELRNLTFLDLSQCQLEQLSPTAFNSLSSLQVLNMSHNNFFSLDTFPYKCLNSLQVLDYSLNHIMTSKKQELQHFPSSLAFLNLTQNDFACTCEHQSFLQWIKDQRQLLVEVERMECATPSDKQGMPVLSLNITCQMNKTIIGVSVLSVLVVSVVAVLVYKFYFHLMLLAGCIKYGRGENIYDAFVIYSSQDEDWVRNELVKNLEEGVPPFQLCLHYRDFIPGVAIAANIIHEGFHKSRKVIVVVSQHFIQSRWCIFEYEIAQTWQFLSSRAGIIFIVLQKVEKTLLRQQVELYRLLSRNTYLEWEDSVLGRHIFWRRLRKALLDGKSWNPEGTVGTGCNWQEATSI
Toll-like receptor 5 (Homo sapiens), sequence (O60602 whole entry): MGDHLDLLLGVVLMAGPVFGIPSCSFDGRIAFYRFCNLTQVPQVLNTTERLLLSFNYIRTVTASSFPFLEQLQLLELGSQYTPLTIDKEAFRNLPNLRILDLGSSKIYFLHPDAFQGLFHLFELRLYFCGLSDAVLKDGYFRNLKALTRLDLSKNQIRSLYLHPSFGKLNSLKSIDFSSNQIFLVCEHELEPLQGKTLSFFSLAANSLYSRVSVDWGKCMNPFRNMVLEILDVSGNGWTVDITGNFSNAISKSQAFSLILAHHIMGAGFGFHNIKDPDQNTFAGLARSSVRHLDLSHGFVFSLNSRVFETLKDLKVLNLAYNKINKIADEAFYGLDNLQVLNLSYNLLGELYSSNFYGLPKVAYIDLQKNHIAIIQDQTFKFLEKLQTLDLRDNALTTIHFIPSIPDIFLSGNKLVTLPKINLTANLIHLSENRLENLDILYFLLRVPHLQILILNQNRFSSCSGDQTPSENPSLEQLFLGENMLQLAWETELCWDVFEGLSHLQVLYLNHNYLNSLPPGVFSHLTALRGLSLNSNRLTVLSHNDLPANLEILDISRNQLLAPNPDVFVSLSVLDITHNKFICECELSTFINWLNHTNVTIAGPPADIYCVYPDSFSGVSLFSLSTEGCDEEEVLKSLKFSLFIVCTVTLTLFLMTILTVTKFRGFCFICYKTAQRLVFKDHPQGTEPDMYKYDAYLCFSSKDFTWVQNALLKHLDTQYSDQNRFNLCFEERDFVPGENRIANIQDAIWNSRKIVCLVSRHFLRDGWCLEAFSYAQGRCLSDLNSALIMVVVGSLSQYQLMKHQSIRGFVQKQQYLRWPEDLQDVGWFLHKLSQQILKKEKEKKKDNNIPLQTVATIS
Toll-like receptor 3 (Homo sapiens), sequence (O15455 whole entry): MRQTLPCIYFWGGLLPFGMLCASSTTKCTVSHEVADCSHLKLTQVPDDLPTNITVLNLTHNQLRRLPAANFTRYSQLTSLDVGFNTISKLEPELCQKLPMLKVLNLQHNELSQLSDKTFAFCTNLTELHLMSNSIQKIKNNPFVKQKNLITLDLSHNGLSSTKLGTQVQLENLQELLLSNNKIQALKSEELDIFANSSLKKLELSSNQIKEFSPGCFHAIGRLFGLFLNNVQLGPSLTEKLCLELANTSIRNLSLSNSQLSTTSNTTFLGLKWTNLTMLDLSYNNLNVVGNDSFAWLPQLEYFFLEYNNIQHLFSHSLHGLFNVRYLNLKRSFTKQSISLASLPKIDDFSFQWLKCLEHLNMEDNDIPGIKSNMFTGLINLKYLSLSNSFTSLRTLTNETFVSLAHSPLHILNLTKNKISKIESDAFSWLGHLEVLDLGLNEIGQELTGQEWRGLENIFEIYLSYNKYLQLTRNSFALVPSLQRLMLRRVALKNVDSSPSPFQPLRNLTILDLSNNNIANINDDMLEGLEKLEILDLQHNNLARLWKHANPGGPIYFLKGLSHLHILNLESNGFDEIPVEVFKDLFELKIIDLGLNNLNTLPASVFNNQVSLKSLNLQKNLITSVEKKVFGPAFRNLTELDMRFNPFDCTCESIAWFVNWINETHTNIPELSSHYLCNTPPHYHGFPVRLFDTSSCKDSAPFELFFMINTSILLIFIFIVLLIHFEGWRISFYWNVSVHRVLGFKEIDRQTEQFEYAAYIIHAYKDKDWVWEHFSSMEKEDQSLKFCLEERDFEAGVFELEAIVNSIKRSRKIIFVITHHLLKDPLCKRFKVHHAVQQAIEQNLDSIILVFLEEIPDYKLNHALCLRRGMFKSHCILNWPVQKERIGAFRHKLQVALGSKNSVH
Nucleotide-binding oligomerization domain-containing protein 2, sequence (Q9HC29 whole entry, the tested form may be a part): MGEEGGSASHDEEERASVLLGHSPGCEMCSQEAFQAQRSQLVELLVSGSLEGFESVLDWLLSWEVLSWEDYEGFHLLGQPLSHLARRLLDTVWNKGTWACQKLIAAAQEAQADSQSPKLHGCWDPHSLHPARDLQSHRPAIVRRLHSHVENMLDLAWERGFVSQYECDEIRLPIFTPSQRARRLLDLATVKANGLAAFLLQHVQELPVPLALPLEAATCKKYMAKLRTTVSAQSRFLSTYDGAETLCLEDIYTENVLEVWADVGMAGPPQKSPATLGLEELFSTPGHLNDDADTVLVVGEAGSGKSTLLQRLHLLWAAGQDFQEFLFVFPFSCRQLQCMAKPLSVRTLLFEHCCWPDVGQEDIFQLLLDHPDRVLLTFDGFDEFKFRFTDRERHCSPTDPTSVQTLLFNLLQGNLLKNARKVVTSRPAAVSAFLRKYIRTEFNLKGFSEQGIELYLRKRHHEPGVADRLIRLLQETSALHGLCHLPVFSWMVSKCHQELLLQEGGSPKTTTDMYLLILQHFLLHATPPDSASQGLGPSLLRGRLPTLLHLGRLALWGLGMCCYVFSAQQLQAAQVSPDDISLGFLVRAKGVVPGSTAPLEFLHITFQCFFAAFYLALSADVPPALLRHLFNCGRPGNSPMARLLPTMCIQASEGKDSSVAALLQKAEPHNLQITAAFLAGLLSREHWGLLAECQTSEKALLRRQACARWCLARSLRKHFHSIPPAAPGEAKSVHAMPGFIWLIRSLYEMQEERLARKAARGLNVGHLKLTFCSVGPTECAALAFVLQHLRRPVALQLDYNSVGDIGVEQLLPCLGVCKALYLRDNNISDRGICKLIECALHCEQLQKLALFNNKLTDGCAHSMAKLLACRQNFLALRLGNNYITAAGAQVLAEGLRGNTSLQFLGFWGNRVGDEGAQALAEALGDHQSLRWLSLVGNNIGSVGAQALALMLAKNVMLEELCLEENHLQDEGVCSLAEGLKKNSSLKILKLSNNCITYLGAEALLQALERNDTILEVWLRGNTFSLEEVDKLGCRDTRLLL

CCCCCn1c(N)nc2c(N(C)C)cccc21
inactive: [1] | [2] | [3] | [4] | [5] | [6] | [7] | [8]

CCCCCn1c(N)nc2c(N)cccc21
inactive: [1] | [2] | [3] | [4] | [5] | [6] | [7] | [8]
